Experimental data reported in ChEMBL document CHEMBL4261642, “Design, synthesis, and ex vivo evaluation of a selective inhibitor for retinaldehyde dehydrogenase enzymes” (Bioorg Med Chem, 2018).
Activity calls are given as the source filed them. No cut-off for these calls is given here.

How the values were obtained:
[1] = target: T1, Aldehyde dehydrogenase 1A1 (Gallus gallus, UniProt P27463); assay: Inhibition of N-terminal His6-tagged recombinant chick RALDH1 expressed in Escherichia coli BL21(DE3) cells using RAL as substrate measured after 30 mins in presence of NADH by Morrison's plot analysis
T1 sequence (P27463 whole entry): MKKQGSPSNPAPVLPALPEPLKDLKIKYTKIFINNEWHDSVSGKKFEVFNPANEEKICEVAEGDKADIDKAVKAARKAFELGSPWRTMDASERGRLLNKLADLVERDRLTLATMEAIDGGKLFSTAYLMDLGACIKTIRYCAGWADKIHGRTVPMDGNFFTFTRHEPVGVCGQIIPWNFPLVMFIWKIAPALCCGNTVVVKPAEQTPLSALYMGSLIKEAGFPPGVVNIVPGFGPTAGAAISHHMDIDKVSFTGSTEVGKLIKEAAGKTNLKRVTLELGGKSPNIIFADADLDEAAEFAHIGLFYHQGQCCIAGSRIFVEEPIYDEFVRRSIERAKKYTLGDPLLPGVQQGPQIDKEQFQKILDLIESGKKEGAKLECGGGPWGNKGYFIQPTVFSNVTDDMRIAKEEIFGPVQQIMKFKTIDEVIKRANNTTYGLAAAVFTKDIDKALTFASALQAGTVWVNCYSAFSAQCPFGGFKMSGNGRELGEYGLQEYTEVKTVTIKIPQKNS
Method in brief: (§1)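 Ki obtained by fitting the Morrison tight-binding equation to the 20-min pre-incubation retinaldehyde/NADH fluorescence inhibition data. Inputs were enzyme concentration (RALDH1 0.358, RALDH2 0.091, RALDH3 0.355, hRALDH2 0.176 μM), substrate concentration and Km. Triplicates from 3–5 independent experiments.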

[2] = Inhibition of N-terminal His6-tagged recombinant chick RALDH3 expressed in Escherichia coli BL21(DE3) cells using RAL as substrate measured after 30 mins in presence of NADH by Morrison's plot analysis; set-up: species or system Gallus gallus; method in brief: as §1
Retinal dehydrogenase 2 [3] = target: T2, Retinal dehydrogenase 2 (Homo sapiens, UniProt O94788); assay: Inhibition of N-terminal His6-tagged recombinant human RALDH2 using RAL as substrate measured after 30 mins in presence of NADH by Morrison's plot analysis; method in brief: as §1
T2 sequence (O94788 whole entry): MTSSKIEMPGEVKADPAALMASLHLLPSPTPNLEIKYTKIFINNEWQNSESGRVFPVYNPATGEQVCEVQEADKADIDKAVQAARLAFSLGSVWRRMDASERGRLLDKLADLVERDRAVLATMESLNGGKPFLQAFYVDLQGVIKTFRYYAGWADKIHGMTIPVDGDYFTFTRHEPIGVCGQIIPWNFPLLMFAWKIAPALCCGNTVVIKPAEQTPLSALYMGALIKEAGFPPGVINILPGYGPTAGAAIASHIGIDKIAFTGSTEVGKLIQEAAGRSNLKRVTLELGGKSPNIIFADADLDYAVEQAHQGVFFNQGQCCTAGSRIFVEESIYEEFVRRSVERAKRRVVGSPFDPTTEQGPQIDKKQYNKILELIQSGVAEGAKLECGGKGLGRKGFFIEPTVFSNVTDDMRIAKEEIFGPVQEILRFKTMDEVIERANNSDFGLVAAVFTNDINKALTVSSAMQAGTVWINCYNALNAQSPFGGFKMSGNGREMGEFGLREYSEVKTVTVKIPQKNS

[4] = target: T3, Retinal dehydrogenase 2 (Gallus gallus) (UniProt O93344); assay: Inhibition of N-terminal His6-tagged recombinant chick RALDH2 expressed in Escherichia coli BL21(DE3) cells at 250 nM using RAL as substrate assessed as remaining activity preincubated for 20 mins followed by all-trans-retinaldehyde and substrate addition measured after 30 mins in presence of NAD+ by fluorescence assay
T3 sequence (whole entry): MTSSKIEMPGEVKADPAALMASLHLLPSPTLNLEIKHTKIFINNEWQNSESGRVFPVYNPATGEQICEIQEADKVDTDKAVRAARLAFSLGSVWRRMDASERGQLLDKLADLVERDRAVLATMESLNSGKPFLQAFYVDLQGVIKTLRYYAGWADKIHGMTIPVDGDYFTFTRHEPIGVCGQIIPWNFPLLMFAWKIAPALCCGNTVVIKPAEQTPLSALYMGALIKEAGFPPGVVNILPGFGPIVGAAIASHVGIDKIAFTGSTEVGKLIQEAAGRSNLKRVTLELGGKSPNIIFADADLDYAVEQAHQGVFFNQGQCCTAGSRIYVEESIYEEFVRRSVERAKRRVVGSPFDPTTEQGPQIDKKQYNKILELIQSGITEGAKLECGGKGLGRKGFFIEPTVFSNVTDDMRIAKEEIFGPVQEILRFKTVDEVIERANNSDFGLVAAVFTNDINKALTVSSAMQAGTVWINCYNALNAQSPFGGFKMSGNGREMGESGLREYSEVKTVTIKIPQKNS
Method in brief: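 Chick RALDH2 (91 nM) pre-incubated with 250 nM inhibitor for 0–80 min at 37°C, alone or with 250 μM retinaldehyde or 250 μM NAD+. Reaction then started with the missing substrate and/or cofactor (250 μM retinaldehyde, 4 mM NAD), 30 min at 37°C. Fluorimetric NADH; % activity remaining. Triplicates.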

Retinal dehydrogenase 2 [5] = target: T4, Retinal dehydrogenase 2 (Gallus gallus, UniProt O93344); assay: Inhibition of RALDH2 in living intact choroid isolated from 4 day recovering chick eyes assessed as inhibition of ATRA synthesis after 24 hrs in presence of […]
T4 sequence (O93344 whole entry): T3 sequence (whole entry)

Gallus gallus [6] = organism: Gallus gallus; assay: (§2) Inhibition of N-terminal His6-tagged recombinant chick RALDH3 expressed in Escherichia coli BL21(DE3) cells at 250 nM using RAL as substrate assessed as Vmax preincubated for 20 mins followed by substrate addition and measured after 30 mins in presence of NADH by fluorescence assay (reference value: 107.3 +/- 15.97 pmol/microM/min)
Gallus gallus [7] = organism: Gallus gallus; assay: as §2, with “500” for “250”
[8] = target: T5, Aldehyde dehydrogenase 1A1 (Gallus gallus) (UniProt P27463); assay: Irreversible inhibition of N-terminal His6-tagged recombinant chick RALDH1 expressed in Escherichia coli BL21(DE3) cells using RAL as substrate assessed as reduction in enzyme Vmzx preincubated for 20 mins followed by substrate addition and measured after 30 mins in presence of NADH by fluorescence assay
T5 sequence (whole entry): T1 sequence (P27463 whole entry)

[9] = target: T3, Retinal dehydrogenase 2 (Gallus gallus); assay: Inhibition of N-terminal His6-tagged recombinant chick RALDH2 expressed in Escherichia coli BL21(DE3) cells up to 500 nM using RAL as substrate assessed as rate of inactivation preincubated up to 40 mins followed by substrate addition and measured after 30 mins in presence of NADH by fluorescence assay
Method in brief: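 Chick RALDH2 pre-incubated 10, 20 and 40 min with 0–500 nM inhibitor, then assayed with retinaldehyde/NAD+ by fluorimetric NADH. kobs taken from linear regression of log % activity remaining versus pre-incubation time. KI and kinact obtained by nonlinear regression of kobs versus inhibitor concentration.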

[10] = target: T3, Retinal dehydrogenase 2 (Gallus gallus); assay: Inhibition of RALDH2 in choroidal cytosol fraction from control chick assessed as inhibition of ATRA synthesis at 0.1 to 6 uM pre-incubated for 20 mins followed by […] addition and measured after 30 mins by HPLC analysis
[11] = target: T3, Retinal dehydrogenase 2 (Gallus gallus); assay: Inhibition of chick RALDH2 expressed in doxycycline-inducible HEK293 cells assessed as inhibition of ATRA synthesis at 0.5 uM after 24 hrs in presence of […]

Ki [1]: 194 nM | Ki (Retinal dehydrogenase 2 [3]): 64.3 nM | Activity [4]: 27.8% | EC50 (Retinal dehydrogenase 2 [5]): 120 nM | inhibition [8]: Active | kobs [9]: 2.8e-05 to 0.012 min⁻¹ | inhibition [10]: 92 to 99% | inhibition [11]: 47%
Compound: CC1=C(/C=C/C(C)=C/C=C/C(C)=C/C(=O)C(Cl)Cl)C(C)(C)CCC1
Ki [2]: 6.74 nM | Vmax (Gallus gallus [6]): 41.6 pmol/µM/min | Vmax (Gallus gallus [7]): 21.6 pmol/µM/min
